Activity calls are given as the source filed them. The rule behind the calls is not given here.
How the values were obtained:
WI-38 [1] = assay: Antiproliferative activity against human WI38 cells after 72 hrs by MTT assay; format: cell-based; conditions: Homo sapiens, WI-38, 72 h
How it was run: (§1)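 Monolayer cells in DMEM with 10% FBS, 2 mM L-glutamine, penicillin and streptomycin at 37 °C, 5% CO2. Seeded at 3000-6000 cells/well by doubling time on day 0. Five 10-fold dilutions (0.01–100 µM) were added and incubated 72 h. MTT read-out, converted to percentage growth. IC50 by linear regression between bracketing concentrations. Quadruplicate points, three independent experiments, ANOVA/Tukey p<0.05.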

MIA PaCa-2 [2] = assay: Antiproliferative activity against human MIAPaCa2 cells after 72 hrs by MTT assay; format: functional, cell-based; conditions: Homo sapiens, MIA PaCa-2, 72 h; how it was run: as §1
SW-620 [3] = assay: Antiproliferative activity against human SW620 cells after 72 hrs by MTT assay; format: functional, cell-based; conditions: Homo sapiens, SW-620, 72 h; how it was run: as §1
HEp-2 [4] = assay: Antiproliferative activity against human Hep2 cells after 72 hrs by MTT assay; format: functional, cell-based; conditions: Homo sapiens, HEp-2, 72 h; how it was run: as §1
SK-BR-3 [5] = assay: Antiproliferative activity against human SKBR3 cells after 72 hrs by MTT assay; format: functional, cell-based; conditions: Homo sapiens, SK-BR-3, 72 h; how it was run: as §1
MCF7 [6] = assay: Antiproliferative activity against human MCF7 cells after 72 hrs by MTT assay; format: functional, cell-based; conditions: Homo sapiens, MCF7, 72 h; how it was run: as §1
HeLa [7] = assay: Antiproliferative activity against human HeLa cells after 72 hrs by MTT assay; format: functional, cell-based; conditions: Homo sapiens, HeLa, 72 h; how it was run: as §1
WI-38 [8] = assay: Cytostatic activity against human WI38 cells at 1 to 10 uM after 72 hrs by MTT assay; format: ADME, cell-based; conditions: wi-38, 72 h
How it was run: (§2)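 Monolayers in DMEM with 10% FBS, 2 mM L-glutamine, penicillin and streptomycin (37 °C, 5% CO2) were seeded at 3000–6000 cells/well on day 0. Five 10-fold dilutions (0.01–100 µM) were added, followed by 72-h incubation and MTT read-out. Absorbances were converted to percentage growth by the NIH formulae. Each point was run in quadruplicate in three experiments; ANOVA with Tukey test.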

SW-620 [9] = assay: Cytostatic activity against human SW620 cells at 1 to 10 uM after 72 hrs by MTT assay; format: functional, cell-based; how it was run: as §2
MIA PaCa-2 [10] = assay: Cytostatic activity against human MIAPaCa2 cells at 1 to 10 uM after 72 hrs by MTT assay; format: functional, cell-based; how it was run: as §2
SK-BR-3 [11] = assay: Cytostatic activity against human SKBR3 cells at 1 to 10 uM after 72 hrs by MTT assay; format: functional, cell-based; how it was run: as §2
HEp-2 [12] = assay: Cytostatic activity against human Hep2 cells at 1 to 10 uM after 72 hrs by MTT assay; format: functional, cell-based; how it was run: as §2
MCF7 [13] = assay: Cytostatic activity against human MCF7 cells at 1 to 10 uM after 72 hrs by MTT assay; format: functional, cell-based; how it was run: as §2
HeLa [14] = assay: Cytostatic activity against human HeLa cells at 1 to 10 uM after 72 hrs by MTT assay; format: functional, cell-based; how it was run: as §2
Nucleic Acid [15] = assay: Binding affinity to calf thymus DNA assessed as change in melting temperature at compound to polynucleotide ratio of 0.5 by UV-VIS spectroscopic analysis; format: nucleic-acid assay; conditions: Bos taurus
How it was run: (§3)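 ct-DNA alone or with compound at set r = [compound]/[polynucleotide], in cacodylate buffer pH 7.0, I = 0.05 mol dm^-3. Absorbance at 260 nm followed against temperature, ligand absorbance subtracted, curves normalized. Tm is the transition midpoint, from the first-derivative maximum or by tangent method. ΔTm = Tm(complex) − Tm(free DNA), mean of ≥2 runs, error ±0.5 °C.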

Nucleic Acid [16] = assay: Binding affinity to calf thymus DNA assessed as change in melting temperature at compound to polynucleotide ratio of 0.3 by UV-VIS spectroscopic analysis; format: nucleic-acid assay; conditions: Bos taurus; how it was run: as §3
Nucleic Acid [17] = assay: Binding affinity to calf thymus DNA assessed as change in melting temperature at compound to polynucleotide ratio of 0.2 by UV-VIS spectroscopic analysis; format: nucleic-acid assay; conditions: Bos taurus; how it was run: as §3
Nucleic Acid [18] = assay: Binding affinity to calf thymus DNA assessed as change in melting temperature at compound to polynucleotide ratio of 0.1 by UV-VIS spectroscopic analysis; format: nucleic-acid assay; conditions: Bos taurus; how it was run: as §3
Nucleic Acid [19] = assay: Binding affinity to calf thymus DNA assessed as appearance of weak positive CD band at compound to DNA ratio of > 0.3 and 350 to 400 nm wavelength by circular dichroism spectroscopy; format: nucleic-acid assay; conditions: Bos taurus
How it was run: (§4)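 CD spectra of ct-DNA (1.0 × 10^-5 mol dm^-3, as phosphate) titrated with compound at 25 °C. Sodium cacodylate buffer pH 7.0, I = 0.05 mol dm^-3, 1 cm quartz cuvette. DNA band (~274–275 nm) and induced bands above 300 nm followed versus r = [compound]/[ct-DNA].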

Nucleic Acid [20] = assay: Binding affinity to calf thymus DNA assessed as fluorescence quenching at compound to DNA ratio of 0.20 by fluorimetric titrations; format: nucleic-acid assay; conditions: Bos taurus
How it was run: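 Fluorimetric titration: portions of ct-DNA (sonicated, filtered, concentration as phosphate) added to compound in cacodylate buffer pH 7.0, I = 0.05 mol dm^-3. Emission 350–600 nm, sample absorbance <0.05 at excitation, mostly DNA excess (r < 0.1). Ks and n = [bound compound]/[DNA phosphate] by non-linear least-squares Scatchard fitting.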

Nucleic Acid [21] = assay: Binding affinity to calf thymus DNA assessed as hypochromic changes at 360 nm wavelength by UV-Vis spectrophotometric titrations; format: nucleic-acid assay; conditions: Bos taurus
How it was run: (§5)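 UV/Vis titration: aliquots of ct-DNA (concentration as phosphate) added to compound solution in sodium cacodylate buffer pH 7.0, I = 0.05 mol dm^-3, 1 cm quartz cuvettes. Hypochromism followed at band maxima. Compound absorbance linear up to 2.0 × 10^-5 mol dm^-3. Binding data fitted by the Scatchard equation.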

Nucleic Acid [22] = assay: Binding affinity to calf thymus DNA assessed as hypochromic changes at 342 nm wavelength by UV-Vis spectrophotometric titrations; format: nucleic-acid assay; conditions: Bos taurus; how it was run: as §5
Nucleic Acid [23] = assay: Binding affinity to calf thymus DNA assessed as hypochromic changes at 327 nm wavelength by UV-Vis spectrophotometric titrations; format: nucleic-acid assay; conditions: Bos taurus; how it was run: as §5
Nucleic Acid [24] = assay: Binding affinity to calf thymus DNA assessed as appearance of weak, negative CD band at 325 nm wavelength by circular dichroism spectroscopy; format: nucleic-acid assay; conditions: Bos taurus; how it was run: as §4

IC50 (MIA PaCa-2 [2]): 8.56 µM
IC50 (SW-620 [3]): 14.8 µM
IC50 (SK-BR-3 [5]): 3.51 µM
IC50 (MCF7 [6]): 7.56 µM
IC50 (HeLa [7]): 7.52 µM
ΔTm (Nucleic Acid [15]): 6.1 °C
ΔTm (Nucleic Acid [16]): 4.25 °C
ΔTm (Nucleic Acid [17]): 2.6 °C
ΔTm (Nucleic Acid [18]): 1.6 °C
Activity (Nucleic Acid [19]): Active
log Ks (Nucleic Acid [20]): 4.9
Activity (Nucleic Acid [21]): 38%
Activity (Nucleic Acid [22]): 37%
Activity (Nucleic Acid [23]): 28%
Activity (Nucleic Acid [24]): Active
SMILES: C[n+]1cccc2c1nc1ccc3ccccc3n12.[I-]
IC50 (WI-38 [1]): 6.27 µM
IC50 (HEp-2 [4]): 13.2 µM
Activity (WI-38 [8]): Toxic
Activity (SW-620 [9]): Active
Activity (MIA PaCa-2 [10]): Active
Activity (SK-BR-3 [11]): Active
Activity (HEp-2 [12]): Active
Activity (MCF7 [13]): Active
Activity (HeLa [14]): Active

Reference: ChEMBL document CHEMBL1806443, “Novel imidazo[4,5-b]pyridine and triaza-benzo[c]fluorene derivatives: synthesis, antiproliferative activity and DNA binding studies” (Eur J Med Chem, 2011)
